The target in assay [1] is T1, CDK4/Cyclin D3 (Homo sapiens) (UniProt P11802+P30281). Briefly: Inhibition of recombinant full-length human CDK4/cyclinD3 at 500 nM using Rb fragment as substrate measured after 40 mins in presence of [gamma33P]ATP by scintillation counting method relative to control. Format: protein-complex assay. Summed up:
(§1)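 Percent inhibition of kinase activity at a single compound concentration, measured by the outsourced Eurofins KinaseProfiler panel. Values are the mean of two independent experiments.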

The subject of assay [2] is NCI-H1299. In words: Antiproliferative activity against human H1299 cells assessed as inhibition of cell viability at 10 uM after 72 hrs by CCK-8 assay relative to control. It is filed as functional. As to conditions: NCI-H1299, 72 h. In short, it runs like this:
(§2)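 Single-concentration viability screen using CCK-8. Cells were seeded at 3000/well and treated for 72 h. A450 read after 1-4 h with reagent. Percent inhibition calculated against untreated control and blank wells as (Ac−As)/(Ac−Ab)×100%.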
On the technique in general: Tetrazolium assays rely on reduction of a dye to a coloured formazan, in cell work by metabolically active cells.

Assay [3] deals with A549. In words: Antiproliferative activity against human A549 cells assessed as inhibition of cell viability at 10 uM after 72 hrs by CCK-8 assay relative to control. Format: functional. Particulars: A549, 72 h. In short, it runs like this: as §2
Assay [4] relates to NCI-H1299. Briefly: Antiproliferative activity against human H1299 cells assessed as inhibition of cell viability at 1 uM after 72 hrs by CCK-8 assay relative to control. As to conditions: NCI-H1299, 72 h. It is filed as functional. In short, it runs like this: as §2
For assay [5], the target named is T2, CDK9/cyclin T1 (Homo sapiens) (UniProt O60563+P50750). In words: Inhibition of recombinant full-length human CDK9/cyclinT1 at 1 uM using KTFCGTPEYLAPEVRREPRILSEEEQEMFRDFDYIADWC peptide as substrate measured after 40 mins in presence of [gamma33P]ATP by scintillation counting method relative to control. It is filed as protein-complex assay. Summed up:
as §1

Assay [6] has as its target T3, CDK6/cyclin D3 (Homo sapiens) (UniProt P30281+Q00534). Briefly: Inhibition of recombinant full-length human CDK6/cyclinD3 at 500 nM using histone H1 as substrate measured after 40 mins in presence of [gamma33P]ATP by scintillation counting method relative to control. It is filed as protein-complex assay. Summed up:
as §1

The target in assay [7] is T2, CDK9/cyclin T1 (Homo sapiens). Briefly: Inhibition of recombinant full-length human CDK9/cyclinT1 at 500 nM using KTFCGTPEYLAPEVRREPRILSEEEQEMFRDFDYIADWC peptide as substrate measured after 40 mins in presence of [gamma33P]ATP by scintillation counting method relative to control. Format: protein-complex assay. Summed up: as §1
For assay [8], the target named is T3, CDK6/cyclin D3 (Homo sapiens). In words: Inhibition of recombinant full-length human CDK6/cyclinD3 at 1 uM using histone H1 as substrate measured after 40 mins in presence of [gamma33P]ATP by scintillation counting method relative to control. It is filed as protein-complex assay. Summed up: as §1
Assay [9] deals with A549. Briefly: Antiproliferative activity against human A549 cells assessed as inhibition of cell viability at 1 uM after 72 hrs by CCK-8 assay relative to control. Format: functional. Particulars: A549, 72 h. In short, it runs like this: as §2
The target of assay [10] is T1, CDK4/Cyclin D3 (Homo sapiens). In words: Inhibition of recombinant full-length human CDK4/cyclinD3 at 1 uM using Rb fragment as substrate measured after 40 mins in presence of [gamma33P]ATP by scintillation counting method relative to control. Format: protein-complex assay. Summed up: as §1

The inhibition is the relative decrease from the control value, in per cent.

The structures appear in SMILES notation. The source made the active and inactive calls. The rule behind the calls is not given here.

`CN(C)C(=O)c1cc2cnc(Nc3ccc(NC(=O)CCCCCN=C=S)cc3)nc2n1C1CCCC1`: the inhibition in [1] amounted to 99%; in assay [5], 97%; in [6] it was 64%; in [7], 99%; in assay [8], 90%; in assay [10], 96%. The figures for the inhibition at 10 µM in [2] and in assay [3] were 85% and 100%, respectively. The inhibition at 1 µM in assay [4] was found to be 34.3%; in assay [9] it was 56.1%.
In the case of `CN(C)C(=O)c1cc2cnc(Nc3ccc(N4CCN(C(=O)CCCCCCCN=C=S)CC4)cn3)nc2n1C1CCCC1`, the inhibition in assay [1] is 91%; in assay [5] it was 58%; in assay [6], 62%; in assay [7], 3%; in assay [8], 93%; in [10], 98%.
As for `O=C(CCCCCCCN=C=S)Nc1ccc(Nc2ncc3nnn(C4CCCC4)c3n2)cc1`, the inhibition amounted to 78% in [5], 34% in assay [7], 42% in [8] and 19% in assay [10].
Regarding `CN(C)C(=O)c1cc2cnc(Nc3ccc(C(=O)NCCCCCCCN=C=S)cc3O)nc2n1C1CCCC1`, the inhibition in [5] stood at 84%; in assay [7] it was 7%; in assay [8] it was 42%; in assay [10], 37%.
On to `CN(C)C(=O)c1cc2cnc(Nc3ccccc3NC(=O)CCCCCCCN=C=S)nc2n1C1CCCC1`, for which the inhibition in assay [5] was determined as 11%; in assay [8], 1%; in assay [10], 14%.
Consider `CN(C)C(=O)c1cc2cnc(Nc3ccc(S(=O)(=O)NCCCCN=C=S)cc3)nc2n1C1CCCC1`, for which the inhibition stood at 91% in assay [1]; 98% in assay [5]; 64% in [6]; 99% in assay [7]; 92% in assay [8]; 90% in assay [10]. Also, the inhibition at 10 µM in [2] was determined as 72.7%; in assay [3], 101%. The values for the inhibition at 1 µM in [4] and in assay [9] were 29.9% and 39.4%, respectively.
With `CN(C)C(=O)c1cc2cnc(Nc3ccc(C(=O)NCCCCCN=C=S)cc3)nc2n1C1CCCC1`, the inhibition in assay [1] was 101%; in assay [5], 97%; in assay [6], 79%; in assay [7], 97%; in assay [8] it was 94%; in assay [10], 97%. The results for the inhibition at 10 µM in assay [2] and in [3] were 76.5% and 100%, respectively. In addition, the values for the inhibition at 1 µM in [4] and in assay [9] were 50.3% and 29.3%, respectively.
On to `CN(C)C(=O)c1cc2cnc(Nc3ccc(NC(=O)CCCCCCCN=C=S)c(F)c3)nc2n1C1CCCC1`, for which the inhibition came out at 75% in assay [1]; 87% in assay [5]; 51% in assay [6]; 76% in [7]; 69% in assay [8]; 86% in assay [10].
Consider `CN(C)C(=O)c1cc2cnc(Nc3ccc(NC(=O)CCCCN=C=S)cc3)nc2n1C1CCCC1`, for which the inhibition in assay [1] is 100%; in assay [5] it was 97%; in assay [6] it was 71%; in assay [7], 99%; in assay [8] it was 93%; in assay [10], 97%. For the same compound, the inhibition at 10 µM is 82.5% in assay [2] and 102% in assay [3]. The inhibition at 1 µM in assay [4] was 58.6%; in assay [9] it was 38.2%.
With `CN(C)C(=O)c1cc2cnc(Nc3ccc(C(=O)NCCCCN=C=S)cc3)nc2n1C1CCCC1`, the inhibition in assay [1] is 99%; in assay [5], 99%; in [6], 79%; in assay [7], 98%; in assay [8], 93%; in assay [10] it was 98%. In addition, the inhibition at 10 µM was found to be 74.2% in assay [2] and 102% in assay [3]. The inhibition at 1 µM was determined as 55.2% in [4] and 30.2% in assay [9].
Regarding `CN(C)C(=O)c1cc2cnc(Nc3ccc(S(=O)(=O)NCCCN=C=S)cc3)nc2n1C1CCCC1`, the inhibition was determined as 85% in assay [1]; 97% in [5]; 59% in assay [6]; 96% in assay [7]; 89% in [8]; 90% in assay [10]. For the same compound, the results for the inhibition at 10 µM in assay [2] and in assay [3] were 72.8% and 102%, respectively. The inhibition at 1 µM in assay [4] came out at 41.3%; in assay [9], 58.9%.
For `CN(C)C(=O)c1cc2cnc(Nc3ccc(C(=O)NCCCCCN=C=S)cn3)nc2n1C1CCCC1`, the inhibition was 94% in [1]; 87% in assay [5]; 55% in assay [6]; 37% in assay [7]; 87% in assay [8]; 94% in assay [10].
Take `CN(C)C(=O)c1cc2cnc(NNC(=O)CCCCCCCN=C=S)nc2n1C1CCCC1`: the inhibition in assay [5] turned out to be 17%; in [10] it was 14%. Also, the inhibition entry in [8] was “inactive”.
Take `CN(C)C(=O)c1cc2cnc(Nc3ccc(C(=O)NCCCCCCN=C=S)cn3)nc2n1C1CCCC1`: the inhibition in assay [1] turned out to be 93%; in assay [5], 73%; in assay [6] it was 52%; in assay [7], 27%; in assay [8] it was 82%; in assay [10], 95%.
For the compound `CN(C)C(=O)c1cc2cnc(Nc3ccc(NC(=O)CCCN=C=S)cc3)nc2n1C1CCCC1`, the inhibition in [1] was 99%; in assay [5] it was 98%; in assay [6], 70%; in [7], 99%; in assay [8], 93%; in [10], 98%. Also, the inhibition at 10 µM in assay [2] amounted to 78.8%; in assay [3], 102%. For the same compound, the values for the inhibition at 1 µM in [4] and in assay [9] were 39.7% and 56.1%, respectively.
In the case of `CN(C)C(=O)c1cc2cnc(Nc3ccc(C(=O)NCCCCN=C=S)cn3)nc2n1C1CCCC1`, the inhibition in [1] was 91%; in assay [5], 85%; in assay [6], 53%; in assay [7], 41%; in [8], 88%; in assay [10], 95%.
On to `CN(C)C(=O)c1cc2cnc(Nc3ccc(C(=O)NCCCCCCN=C=S)cc3O)nc2n1C1CCCC1`, for which the inhibition in assay [5] came out at 81%; in [7], 5%; in assay [8] it was 47%; in assay [10] it was 45%.
In the case of `CN(C)C(=O)c1cc2cnc(Nc3ccc(NC(=O)CCCCCCCN=C=S)cc3C(F)(F)F)nc2n1C1CCCC1`, the inhibition in assay [5] amounted to 72%; in assay [7] it was 79%; in assay [8], 1%; in assay [10], 63%.
With `CN(C)C(=O)c1cc2cnc(Nc3ccc(S(=O)(=O)NCCCCCN=C=S)cc3)nc2n1C1CCCC1`, the inhibition in [1] is 85%; in assay [5], 98%; in assay [6], 51%; in assay [7], 95%; in assay [8] it was 89%; in assay [10], 91%. The inhibition at 10 µM in assay [2] worked out at 83.4%; in assay [3], 102%. Further, the figures for the inhibition at 1 µM in assay [4] and in assay [9] were 52.1% and 56.6%, respectively.
Consider `CN(C)C(=O)c1cc2cnc(Nc3ccc(CNC(=O)CCCCCCCN=C=S)cc3)nc2n1C1CCCC1`, for which the inhibition in [1] amounted to 89%; in [5], 95%; in assay [6], 63%; in assay [7] it was 90%; in assay [8] it was 81%; in assay [10], 93%. Also, the inhibition at 10 µM in [2] was found to be 91.7%; in assay [3], 98.9%. The figures for the inhibition at 1 µM in [4] and in [9] were 53.8% and 17.8%, respectively.
As to `CN(C)C(=O)c1cc2cnc(Nc3ccc(C(=O)NCCCCCCCN=C=S)cn3)nc2n1C1CCCC1`, the inhibition in assay [1] was 91%; in assay [5] it was 73%; in [6], 46%; in assay [7], 18%; in assay [8] it was 64%; in assay [10] it was 84%.
Turning to `CN(C)C(=O)c1cc2cnc(Nc3ccc(C(=O)NCCCN=C=S)cn3)nc2n1C1CCCC1`, the inhibition in assay [1] was determined as 92%; in assay [5], 84%; in assay [6], 54%; in assay [7], 40%; in assay [8], 89%; in [10], 95%.

The values above are taken from ChEMBL document CHEMBL4376814, “Novel cyclin-dependent kinase 9 (CDK9) inhibitor with suppression of cancer stemness activity against non-small-cell lung cancer” (Eur J Med Chem, 2019).
